From ChEMBL document CHEMBL4706730, “A Set of Highly Sensitive Sirtuin Fluorescence Probes for Screening Small-Molecular Sirtuin Defatty-Acylase Inhibitors” (ACS Med Chem Lett, 2021)
Numbered stars: 1 amine (or outer) side, 2 acyl side, 3 side chain; on linkers, the order of the positions; unused ones are H or OH. Square brackets hold non-standard residues; d marks the D form. Peptide text beside a SMILES is read from it. * marks the point of attachment. X1 = O=C(O)c1cc(NC(=S)*)ccc1-c1c2ccc(=O)cc-2oc2cc(O)ccc12; X2 = CN(CCC(=O)*)c1ccc(/N=N/c2ccc([N+](=O)[O-])cc2)cc1; Achc(trans-4) = O=C([C@H]1CC[C@H](N[*:1])CC1)[*:2]; X3 = CN(C)c1ccc(/N=N/c2ccc(CCC(=O)*)cc2)cc1

Legend:
[1] = molecular target: T1, NAD-dependent protein deacetylase sirtuin-1 (Homo sapiens) (UniProt Q96EB6); assay: Binding affinity to SIRT1 (unknown origin) assessed as increase in fluorescence intensity at 2.5 uM measured at 5 mins interval for 1 hr in presence of NAD+ by fluorometric method relative to control
T1 sequence (whole entry): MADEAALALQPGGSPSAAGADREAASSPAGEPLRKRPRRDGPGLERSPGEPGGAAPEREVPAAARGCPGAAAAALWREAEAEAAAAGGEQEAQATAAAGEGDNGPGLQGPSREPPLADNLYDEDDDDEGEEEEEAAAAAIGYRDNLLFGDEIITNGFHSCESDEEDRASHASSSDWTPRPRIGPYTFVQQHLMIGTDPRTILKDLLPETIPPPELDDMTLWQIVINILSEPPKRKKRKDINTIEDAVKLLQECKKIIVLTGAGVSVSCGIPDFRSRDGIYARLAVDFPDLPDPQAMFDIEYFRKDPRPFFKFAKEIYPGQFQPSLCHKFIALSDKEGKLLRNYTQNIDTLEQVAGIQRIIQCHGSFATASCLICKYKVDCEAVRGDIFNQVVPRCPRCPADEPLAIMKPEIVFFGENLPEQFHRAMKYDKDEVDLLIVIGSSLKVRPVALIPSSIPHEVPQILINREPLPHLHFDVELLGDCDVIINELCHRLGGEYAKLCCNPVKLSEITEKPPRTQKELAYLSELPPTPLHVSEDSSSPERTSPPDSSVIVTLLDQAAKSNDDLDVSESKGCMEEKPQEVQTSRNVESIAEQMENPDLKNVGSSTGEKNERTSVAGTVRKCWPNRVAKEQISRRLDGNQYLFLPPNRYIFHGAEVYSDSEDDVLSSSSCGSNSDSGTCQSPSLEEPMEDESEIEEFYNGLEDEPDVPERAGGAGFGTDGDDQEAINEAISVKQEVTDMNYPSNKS
Procedure, shortened: (§1)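 Each FITC/quencher FRET peptide probe was incubated with recombinant SIRT1–7 in 96-well half-area plates at 37 °C for 1 h. The fluorescence increase is reported as a fold change, SIRT(+) signal over SIRT(−) signal, after 1 h.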

[2] = molecular target: T2, NAD-dependent protein deacetylase sirtuin-2 (Homo sapiens) (UniProt Q8IXJ6); assay: Binding affinity to SIRT2 (unknown origin) assessed as increase in fluorescence intensity at 2.5 uM measured at 5 mins interval for 1 hr in presence of NAD+ by fluorometric method relative to control; procedure, shortened: as §1
T2 sequence (whole entry): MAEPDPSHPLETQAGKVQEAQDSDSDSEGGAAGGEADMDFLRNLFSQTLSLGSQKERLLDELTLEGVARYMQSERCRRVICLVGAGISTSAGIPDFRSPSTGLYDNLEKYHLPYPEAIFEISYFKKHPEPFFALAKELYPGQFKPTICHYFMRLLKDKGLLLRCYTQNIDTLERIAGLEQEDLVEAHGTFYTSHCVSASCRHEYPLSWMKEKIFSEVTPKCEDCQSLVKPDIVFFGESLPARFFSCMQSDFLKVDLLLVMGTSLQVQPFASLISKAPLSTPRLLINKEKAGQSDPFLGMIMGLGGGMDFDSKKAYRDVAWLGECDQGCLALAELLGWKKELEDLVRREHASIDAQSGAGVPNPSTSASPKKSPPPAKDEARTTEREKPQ

[3] = molecular target: T3, NAD-dependent protein deacetylase sirtuin-3, mitochondrial (Homo sapiens) (UniProt Q9NTG7); assay: Binding affinity to SIRT3 (unknown origin) assessed as increase in fluorescence intensity at 2.5 uM measured at 5 mins interval for 1 hr in presence of NAD+ by fluorometric method relative to control; procedure, shortened: as §1
T3 sequence (whole entry): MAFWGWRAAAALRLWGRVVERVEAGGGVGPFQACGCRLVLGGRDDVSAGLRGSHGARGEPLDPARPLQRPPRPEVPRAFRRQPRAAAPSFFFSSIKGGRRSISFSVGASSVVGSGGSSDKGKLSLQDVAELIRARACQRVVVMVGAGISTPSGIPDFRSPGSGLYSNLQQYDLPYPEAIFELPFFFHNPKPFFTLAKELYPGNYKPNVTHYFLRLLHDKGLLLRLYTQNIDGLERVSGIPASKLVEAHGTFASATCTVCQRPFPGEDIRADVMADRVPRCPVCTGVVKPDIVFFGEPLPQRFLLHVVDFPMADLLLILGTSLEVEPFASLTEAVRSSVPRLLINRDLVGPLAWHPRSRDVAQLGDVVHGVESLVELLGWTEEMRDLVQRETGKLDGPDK

[4] = molecular target: T4, NAD-dependent protein lipoamidase sirtuin-4, mitochondrial (Homo sapiens) (UniProt Q9Y6E7); assay: Binding affinity to SIRT4 (unknown origin) assessed as increase in fluorescence intensity at 2.5 uM measured at 5 mins interval for 1 hr in presence of NAD+ by fluorometric method relative to control; procedure, shortened: as §1
T4 sequence (whole entry): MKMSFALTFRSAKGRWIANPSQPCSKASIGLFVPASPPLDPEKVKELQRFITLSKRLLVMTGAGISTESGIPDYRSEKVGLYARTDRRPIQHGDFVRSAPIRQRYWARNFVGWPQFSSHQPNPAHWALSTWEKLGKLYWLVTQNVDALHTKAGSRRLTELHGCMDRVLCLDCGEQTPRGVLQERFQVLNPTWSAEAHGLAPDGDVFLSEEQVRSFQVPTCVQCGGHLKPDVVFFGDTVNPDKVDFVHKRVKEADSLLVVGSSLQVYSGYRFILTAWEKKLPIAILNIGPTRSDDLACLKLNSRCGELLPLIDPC

[5] = molecular target: NAD-dependent protein deacylase sirtuin-5, mitochondrial (Homo sapiens) (UniProt Q9NXA8); assay: Binding affinity to SIRT5 (unknown origin) assessed as increase in fluorescence intensity at 2.5 uM measured at 5 mins interval for 1 hr in presence of NAD+ by fluorometric method relative to control; procedure, shortened: as §1
[6] = molecular target: NAD-dependent protein deacylase sirtuin-6 (Homo sapiens) (UniProt Q8N6T7); assay: Binding affinity to SIRT6 (unknown origin) assessed as increase in fluorescence intensity at 2.5 uM measured at 5 mins interval for 1 hr in presence of NAD+ by fluorometric method relative to control; procedure, shortened: as §1
[7] = molecular target: T5, NAD-dependent protein deacetylase sirtuin-7 (Homo sapiens) (UniProt Q9NRC8); assay: Binding affinity to SIRT7 (unknown origin) assessed as increase in fluorescence intensity at 2.5 uM measured at 5 mins interval for 1 hr in presence of NAD+ by fluorometric method relative to control; procedure, shortened: as §1
T5 sequence (whole entry): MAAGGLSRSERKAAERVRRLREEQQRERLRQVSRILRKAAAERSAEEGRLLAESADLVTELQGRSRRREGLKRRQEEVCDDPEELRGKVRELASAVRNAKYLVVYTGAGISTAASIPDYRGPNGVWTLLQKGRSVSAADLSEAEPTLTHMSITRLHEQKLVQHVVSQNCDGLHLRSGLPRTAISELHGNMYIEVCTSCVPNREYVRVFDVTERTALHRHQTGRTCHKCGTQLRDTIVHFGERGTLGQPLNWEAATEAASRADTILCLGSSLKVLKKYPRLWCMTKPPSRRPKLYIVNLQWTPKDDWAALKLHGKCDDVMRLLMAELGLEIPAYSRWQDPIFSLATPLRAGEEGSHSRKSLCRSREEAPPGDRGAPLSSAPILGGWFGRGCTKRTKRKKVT

Sequence of NAD-dependent protein deacylase sirtuin-5, mitochondrial (Homo sapiens) (Q9NXA8 37-310 limits assumed): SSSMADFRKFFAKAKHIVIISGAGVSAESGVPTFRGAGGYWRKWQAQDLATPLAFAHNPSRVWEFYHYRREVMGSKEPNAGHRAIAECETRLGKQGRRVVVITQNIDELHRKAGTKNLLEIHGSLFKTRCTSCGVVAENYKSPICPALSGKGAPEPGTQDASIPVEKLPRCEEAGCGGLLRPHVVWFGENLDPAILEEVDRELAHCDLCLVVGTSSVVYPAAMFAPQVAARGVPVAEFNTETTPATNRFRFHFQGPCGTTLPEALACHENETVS
Sequence of NAD-dependent protein deacylase sirtuin-6 (Homo sapiens) (Q8N6T7 whole entry): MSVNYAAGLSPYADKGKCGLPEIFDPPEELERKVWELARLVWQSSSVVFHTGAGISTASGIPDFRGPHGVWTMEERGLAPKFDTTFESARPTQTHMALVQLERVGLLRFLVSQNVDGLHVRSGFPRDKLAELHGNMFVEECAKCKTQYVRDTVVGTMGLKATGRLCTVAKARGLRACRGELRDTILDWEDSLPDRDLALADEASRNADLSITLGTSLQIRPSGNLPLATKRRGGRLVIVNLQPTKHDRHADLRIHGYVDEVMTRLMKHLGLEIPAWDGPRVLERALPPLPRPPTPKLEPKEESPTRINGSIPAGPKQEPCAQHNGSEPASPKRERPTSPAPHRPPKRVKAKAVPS

Row | fold change (FC) [1] | fold change (FC) [2] | fold change (FC) [3] | fold change (FC) [4] | fold change (FC) [5] | fold change (FC) [6] | fold change (FC) [7] | SMILES
1 | 4.76 | 1.92 | 1.96 | 1.11 | 1.09 | 1.05 | 1.01 | CC[C@H](C)[C@H](NC(=O)[C@H](CCCNC(=N)N)NC(=O)[C@H](Cc1ccc(O)cc1)NC(=O)[C@H](CC(=O)O)NC(=O)[C@H]1CC[C@H](NC(=S)Nc2ccc(-c3c4ccc(=O)cc-4oc4cc(O)ccc34)c(C(=O)O)c2)CC1)C(=O)N[C@@H](CCCCNC(=O)CCc1ccc(/N=N/c2ccc(N(C)C)cc2)cc1)C(=O)N[C@@H](CCCNC(=N)N)C(=O)N[C@@H](Cc1ccc(O)cc1)C(=O)N[C@@H](Cc1c[nH]cn1)C(=O)N[C@H](C(N)=O)[C@@H](C)O (X1-[Achc(trans-4)]DYRIK(X3)RYHT-NH2)
2 | 12 | 5.45 |  | 0.93 | 1.07 | 1.33 | 1.03 | C[C@H](NC(=O)CNC(=O)CNC(=O)[C@H](CCCCN)NC(=O)[C@H]1CC[C@H](NC(=S)Nc2ccc(-c3c4ccc(=O)cc-4oc4cc(O)ccc34)c(C(=O)O)c2)CC1)C(=O)N[C@@H](CCCCNC(=O)CCc1ccc(/N=N/c2ccc(N(C)C)cc2)cc1)C(=O)N[C@@H](CCCNC(=N)N)C(=O)N[C@@H](Cc1c[nH]cn1)C(=O)N[C@@H](CCCNC(=N)N)C(=O)N[C@@H](CCCCN)C(N)=O
3 | 4.79 | 1.85 | 1.92 | 1.14 | 1.11 | 1.07 | 1.04 | CC[C@H](C)[C@H](NC(=O)[C@H](CCCNC(=N)N)NC(=O)[C@H](Cc1ccccc1)NC(=O)[C@H](CC(N)=O)NC(=O)[C@H]1CC[C@H](NC(=S)Nc2ccc(-c3c4ccc(=O)cc-4oc4cc(O)ccc34)c(C(=O)O)c2)CC1)C(=O)N[C@@H](CCCCNC(=O)CCc1ccc(/N=N/c2ccc(N(C)C)cc2)cc1)C(=O)N[C@@H](CCCNC(=N)N)C(=O)N[C@@H](Cc1ccc(O)cc1)C(=O)N[C@@H](CO)C(=O)N[C@@H](CC(N)=O)C(N)=O (X1-[Achc(trans-4)]NFRIK(X3)RYSN-NH2)

More lines, now with the values behind:

Row | SMILES | fold change (FC) [1] | fold change (FC) [2] | fold change (FC) [3] | fold change (FC) [4] | fold change (FC) [5] | fold change (FC) [6] | fold change (FC) [7]
4 | C[C@H](NC(=O)CNC(=O)CNC(=O)[C@H](CCCCN)NC(=O)[C@H]1CC[C@H](NC(=S)Nc2ccc(-c3c4ccc(=O)cc-4oc4cc(O)ccc34)c(C(=O)O)c2)CC1)C(=O)N[C@@H](CCCCNC(=O)CCN(C)c1ccc(/N=N/c2ccc([N+](=O)[O-])cc2)cc1)C(=O)N[C@@H](CCCNC(=N)N)C(=O)N[C@@H](Cc1c[nH]cn1)C(=O)N[C@@H](CCCNC(=N)N)C(=O)N[C@@H](CCCCN)C(N)=O | 14.7 | 10.3 |  | 1.04 | 1.07 | 2.55 | 1.09
5 | C[C@H](NC(=O)[C@@H]1CCCN1C(=O)[C@H](C)NC(=O)[C@H]1CC[C@H](NC(=S)Nc2ccc(-c3c4ccc(=O)cc-4oc4cc(O)ccc34)c(C(=O)O)c2)CC1)C(=O)N1CCC[C@H]1C(=O)N[C@@H](CCCCNC(=O)CCN(C)c1ccc(/N=N/c2ccc([N+](=O)[O-])cc2)cc1)C(=O)N[C@@H](CCCCN)C(=O)NCC(=O)N[C@@H](CO)C(=O)N[C@@H](CCCCN)C(N)=O (X1-[Achc(trans-4)]APAPK(X2)KGSK-NH2) | 5 | 3.83 | 12.3 | 1.18 | 0.99 | 3.51 | 1.01
6 | C[C@H](NC(=O)CNC(=O)CNC(=O)[C@H]1CC[C@H](NC(=S)Nc2ccc(-c3c4ccc(=O)cc-4oc4cc(O)ccc34)c(C(=O)O)c2)CC1)C(=O)N[C@@H](CCCCNC(=O)CCc1ccc(/N=N/c2ccc(N(C)C)cc2)cc1)C(=O)N[C@@H](CCCNC(=N)N)C(=O)N[C@@H](Cc1c[nH]cn1)C(=O)N[C@@H](CCCNC(=N)N)C(N)=O | 10.9 | 4.72 | 5.45 | 0.92 | 1.03 | 1.05 | 1.01
7 | C[C@H](NC(=O)[C@@H](NC(=O)[C@H](CCC(N)=O)NC(=O)[C@H]1CC[C@H](NC(=S)Nc2ccc(-c3c4ccc(=O)cc-4oc4cc(O)ccc34)c(C(=O)O)c2)CC1)[C@@H](C)O)C(=O)N[C@@H](CCCNC(=N)N)C(=O)N[C@@H](CCCCNC(=O)CCN(C)c1ccc(/N=N/c2ccc([N+](=O)[O-])cc2)cc1)C(=O)N[C@@H](CO)C(=O)N[C@H](C(=O)NCC(=O)NCC(=O)O)[C@@H](C)O | 6.06 | 4.06 |  | 1.2 | 1.07 | 9.38 | 1.04
8 | CC(=O)N[C@@H](CCC(N)=O)C(=O)N[C@H](C(=O)N[C@@H](C)C(=O)N[C@@H](CCCNC(=N)N)C(=O)N[C@@H](CCCCNC(=O)CCc1ccc(/N=N/c2ccc(N(C)C)cc2)cc1)C(=O)N[C@@H](CO)C(=O)N[C@H](C(=O)NCC(=O)NCC(=O)NCCCNC(=S)Nc1ccc(-c2c3ccc(=O)cc-3oc3cc(O)ccc23)c(C(=O)O)c1)[C@@H](C)O)[C@@H](C)O | 13.8 | 5.89 |  | 1.03 | 1.08 | 3.6 | 1.04
